Laboratory results reported in ChEMBL document CHEMBL4414562, “Discovery of the First in Vivo Active Inhibitors of the Soluble Epoxide Hydrolase Phosphatase Domain” (J Med Chem, 2019).
Calls of active or inactive are those of the source. The rule behind the calls is not given here.

Tests used:
[1] = target: T1, Oxysterols receptor LXR-beta (Homo sapiens) (UniProt P55055); assay: Activation of Gal4-fused human LXRbeta LBD transfected in HEK293T cells at 10 uM after 12 to 14 hrs by luciferase reporter gene assay; type: cell-based
T1 sequence (whole entry): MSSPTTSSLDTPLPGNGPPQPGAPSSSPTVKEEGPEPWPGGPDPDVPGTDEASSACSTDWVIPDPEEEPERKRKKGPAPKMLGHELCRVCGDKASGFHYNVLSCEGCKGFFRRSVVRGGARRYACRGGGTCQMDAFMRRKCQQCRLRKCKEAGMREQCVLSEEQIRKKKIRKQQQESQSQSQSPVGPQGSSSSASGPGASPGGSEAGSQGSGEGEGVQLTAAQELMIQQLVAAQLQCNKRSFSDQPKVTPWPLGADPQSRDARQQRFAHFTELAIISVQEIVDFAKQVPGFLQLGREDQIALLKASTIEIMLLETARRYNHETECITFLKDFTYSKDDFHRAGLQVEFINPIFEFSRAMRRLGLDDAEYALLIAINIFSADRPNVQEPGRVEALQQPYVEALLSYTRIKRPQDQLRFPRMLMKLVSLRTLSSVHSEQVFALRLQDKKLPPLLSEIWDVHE
How it was run: (§1)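 Gal4–human nuclear receptor LBD fusion (pFA-CMV-hNR-LBD) co-transfected with pFR-Luc and pRL-SV40 (Lipofectamine LTX) into HEK293T cells seeded the day before. 5 h post-transfection, compound added in Opti-MEM with 0.1% DMSO and incubated 12−14 h. Dual-Glo firefly/Renilla luciferase read. Activation expressed relative to reference agonist at 1 μM. Triplicates, ≥3 independent experiments.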

[2] = target: T2, Bifunctional epoxide hydrolase 2 (Mus musculus, UniProt P34914); assay: Inhibition of hydrolase activity of full length mouse soluble epoxide hydrolase pre-incubated for 30 mins before PHOME substrate addition by fluorescence based assay
T2 sequence (P34914 whole entry): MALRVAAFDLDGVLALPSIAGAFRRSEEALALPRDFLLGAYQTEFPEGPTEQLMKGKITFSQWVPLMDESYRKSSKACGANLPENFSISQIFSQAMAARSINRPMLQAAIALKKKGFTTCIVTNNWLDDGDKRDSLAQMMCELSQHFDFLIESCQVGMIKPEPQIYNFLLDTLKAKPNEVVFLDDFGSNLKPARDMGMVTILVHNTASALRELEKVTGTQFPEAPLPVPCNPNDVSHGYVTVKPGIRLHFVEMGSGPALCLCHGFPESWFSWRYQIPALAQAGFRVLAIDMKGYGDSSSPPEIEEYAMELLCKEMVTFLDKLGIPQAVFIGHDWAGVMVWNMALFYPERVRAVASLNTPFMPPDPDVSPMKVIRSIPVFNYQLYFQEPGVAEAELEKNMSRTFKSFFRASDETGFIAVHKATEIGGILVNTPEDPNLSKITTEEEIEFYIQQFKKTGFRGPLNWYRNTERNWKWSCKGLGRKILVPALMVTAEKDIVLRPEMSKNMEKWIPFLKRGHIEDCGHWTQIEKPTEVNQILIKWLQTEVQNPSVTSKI
How it was run: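 Hydrolase assay with 0.1 μM full-length enzyme in Bis-Tris pH 7 containing 0.1 mg/mL BSA and 0.01% Triton X-100. […] Reaction started with PHOME (50 μM final). 6-Methoxynaphthaldehyde fluorescence (ex 330/em 465 nm) read every minute for 45 min. Triplicates.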

[3] = target: T3, Prostaglandin G/H synthase 2 (Homo sapiens, UniProt P35354); assay: Inhibition of COX2 in LPS-stimulated human monocytes assessed as reduction in PGE2 production by LC-tandem MIS analysis; type: cell-based
T3 sequence (P35354 whole entry): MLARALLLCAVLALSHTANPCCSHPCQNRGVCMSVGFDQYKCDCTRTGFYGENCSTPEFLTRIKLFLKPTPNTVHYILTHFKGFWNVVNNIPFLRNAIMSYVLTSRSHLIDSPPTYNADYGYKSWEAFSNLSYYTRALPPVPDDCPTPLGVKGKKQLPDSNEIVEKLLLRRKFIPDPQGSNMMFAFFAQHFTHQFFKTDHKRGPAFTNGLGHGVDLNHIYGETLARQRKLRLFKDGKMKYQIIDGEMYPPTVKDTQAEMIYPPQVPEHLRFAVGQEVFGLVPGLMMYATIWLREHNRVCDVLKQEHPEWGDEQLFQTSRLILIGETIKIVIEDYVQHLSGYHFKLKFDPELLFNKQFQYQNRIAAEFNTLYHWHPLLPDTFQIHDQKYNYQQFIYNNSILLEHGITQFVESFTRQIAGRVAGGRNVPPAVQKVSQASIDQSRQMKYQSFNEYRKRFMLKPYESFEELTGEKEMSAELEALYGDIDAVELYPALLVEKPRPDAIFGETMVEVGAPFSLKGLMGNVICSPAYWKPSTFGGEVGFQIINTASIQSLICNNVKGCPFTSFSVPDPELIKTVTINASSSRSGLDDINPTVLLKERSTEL
How it was run: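 Human monocytes resuspended in HBSS and pretreated with increasing compound concentrations before LPS challenge. PGE2 quantified by LC−MS/MS using PGE2-d4 isotope-dilution internal standard.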

[4] = target: T4, Retinoic acid receptor RXR-alpha (Homo sapiens) (UniProt P19793); assay: Activation of Gal4-fused human RXRalpha LBD transfected in HEK293T cells at 10 uM after 12 to 14 hrs by luciferase reporter gene assay; type: cell-based; how it was run: as §1
T4 sequence (whole entry): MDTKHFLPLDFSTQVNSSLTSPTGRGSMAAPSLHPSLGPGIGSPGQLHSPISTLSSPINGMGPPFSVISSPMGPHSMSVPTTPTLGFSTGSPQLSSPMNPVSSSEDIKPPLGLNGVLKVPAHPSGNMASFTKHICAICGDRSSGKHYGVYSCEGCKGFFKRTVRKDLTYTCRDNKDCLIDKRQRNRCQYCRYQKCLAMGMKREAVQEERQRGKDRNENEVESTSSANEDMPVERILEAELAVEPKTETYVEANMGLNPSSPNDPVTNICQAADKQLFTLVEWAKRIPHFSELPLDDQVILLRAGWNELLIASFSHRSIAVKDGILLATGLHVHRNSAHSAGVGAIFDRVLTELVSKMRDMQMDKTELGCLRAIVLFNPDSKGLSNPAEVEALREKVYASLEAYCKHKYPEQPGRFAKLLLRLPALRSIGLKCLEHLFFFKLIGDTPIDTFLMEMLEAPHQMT

With `O=C(O)CCCc1nc(-c2ccc(Cl)c(Cl)c2)c(-c2ccccc2)o1` the Activity [1] was “inactive”, the IC50 [2] was greater than 30000 nM and the IC50 [3] was 420 nM. The Activity [4] was 77%.

In the case of `O=C(O)CCc1nc(-c2ccccc2)c(-c2ccccc2)o1` [OXAPROZIN], the Activity [1] is reported as “inactive”, the IC50 [2] is reported as greater than 300000 nM and the IC50 [3] is reported as 110 nM. The Activity [4] was 14.4%.
